Reference: ChEMBL document CHEMBL1146375, “Synthetic studies on novel benzimidazolopeptides with antimicrobial, cytotoxic and anthelmintic potential” (2007)
Converted amounts (≈) assume the structure as drawn. Residues, ends and D or L forms follow the SMILES beside them. *: point of attachment. X1 = Cc1cc2nc(-c3ccc(O)c(C(=O)*)c3)[nH]c2cc1C

Key:
Bacillus subtilis [1] = test: Antibacterial activity against Bacillus subtilis NCIM 2063 after 18 hrs by disc diffusion method; type: functional
Method in brief: (§1)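 Modified Kirby-Bauer disc diffusion. Plates inoculated with spore suspension (about 6 × 10⁴ spores mL^-1). Sterile 6 mm paper discs carried test samples at 10 mg mL^-1; ciprofloxacin disc as reference, DMF disc as negative control. Plates held 18 h at 37 °C. Inhibition zone diameters (mm) averaged over triplicate sets.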

Trichophyton benhamiae [2] = test: Antifungal activity against Trichophyton mentagrophytes MUCC 665 after 48 hrs by tube dilution method; type: functional, Arthroderma benhamiae
Method in brief: (§2)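 Tube dilution MIC as for bacteria (seven concentrations, 200–3.1 […]), with DMSO in place of DMF. Tubes inoculated with fungal culture and incubated 48 h at 37 °C. MIC read from presence or absence of growth.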

Bacillus subtilis [3] = test: Antibacterial activity against Bacillus subtilis NCIM 2063 after 18 hrs by tube dilution method; type: functional; details: NCIM 2063, 18 h
Method in brief: (§3)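 Tube dilution MIC. Stock diluted in sterile broth to seven concentrations from 200 to 3.1 […]. Each tube inoculated with one loopful of test bacterium and incubated 18 h at 37 °C. MIC read from presence or absence of growth.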

[4] = Growth inhibition of DLA cells at 3.91 ug/mL after 3 hrs; type: functional; details: Mus musculus
Method in brief: (§4)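 DLA and EAC cells passaged intraperitoneally in albino mice, harvested after 15–20 days and adjusted to 1 × 10⁶ cells/mL. Dilutions in Dulbecco's medium (500–31.25, some down to 3.91 µg/mL; 5-FU reference) mixed 1:1 with cells and held 3 h at 37 °C. Trypan blue exclusion gave % growth inhibition; CTC50 by graphical extrapolation.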

Microsporum audouinii [5] = test: Antifungal activity against Microsporum audouinii MUCC 545 after 48 hrs by disc diffusion method; type: functional
Method in brief: (§5)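 Agar well diffusion on plates inoculated with spore suspension in normal saline from cultures on Sabouraud's broth. Wells punched and loaded with test samples or griseofulvin at 10 mg mL^-1, with DMSO as negative control. Incubated 48 h at 37 °C.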

[6] = Growth inhibition of DLA cells at 7.81 ug/mL after 3 hrs; type: functional; details: Mus musculus; method in brief: as §4
[7] = Growth inhibition of EAC cells after 3 hrs; type: functional; details: Mus musculus, Ehrlich; method in brief: as §4
Escherichia coli [8] = test: Antibacterial activity against Escherichia coli NCIM 2065 after 18 hrs by tube dilution method; type: functional; details: NCIM 2065, 18 h
Pontoscolex corethrurus [9] = test: Anthelmintic activity against Pontoscolex corethrurus ICARBC 408 assessed as mean paralyzing time; type: functional
Method in brief: (§6)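 Earthworms exposed to test suspensions at 2 mg mL^-1 (0.2% w/v), made by triturating compound with Tween 80 (0.5%) and distilled water, then mechanically stirred 30 min. Mebendazole suspension prepared alike as reference. Paralysis and death times recorded; death confirmed by no movement in 50 °C water. Means from triplicate sets.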

Staphylococcus aureus [10] = test: Antibacterial activity against Staphylococcus aureus NCIM 2079 after 18 hrs by disc diffusion method; type: functional; method in brief: as §1
Pseudomonas aeruginosa [11] = test: Antibacterial activity against Pseudomonas aeruginosa NCIM 2034 after 18 hrs by tube dilution method; type: functional; details: NCIM 2034, 18 h; method in brief: as §3
[12] = Growth inhibition of EAC cells at 3.91 ug/mL after 3 hrs; type: functional; details: Mus musculus, Ehrlich; method in brief: as §4
[13] = Growth inhibition of EAC cells at 62.5 ug/mL after 3 hrs; type: functional; details: Mus musculus, Ehrlich; method in brief: as §4
Trichophyton benhamiae [14] = test: Antifungal activity against Trichophyton mentagrophytes MUCC 665 after 48 hrs by disc diffusion method; type: functional, Arthroderma benhamiae; method in brief: as §5
Aspergillus niger = test: Antifungal activity against Aspergillus niger MUCC 177 after 48 hrs by disc diffusion method; type: functional; method in brief: as §5
[15] = Anthelmintic activity against Megascoplex konkanensis ICARBC 211 assessed as mean paralyzing time; type: functional; method in brief: as §6
Pseudomonas aeruginosa [16] = test: Antibacterial activity against Pseudomonas aeruginosa NCIM 2034 after 18 hrs by disc diffusion method; type: functional; method in brief: as §1
[17] = Anthelmintic activity against Megascoplex konkanensis ICARBC 211 assessed as mean death time; type: functional; method in brief: as §6
Eudrilus [18] = test: Anthelmintic activity against Eudrilus sp. assessed as mean paralyzing time; type: functional; method in brief: as §6
[19] = Growth inhibition of DLA cells after 3 hrs; type: functional; details: Mus musculus; method in brief: as §4
[20] = Growth inhibition of DLA cells at 62.5 ug/mL after 3 hrs; type: functional; details: Mus musculus; method in brief: as §4
[21] = Growth inhibition of EAC cells at 15.63 ug/mL after 3 hrs; type: functional; details: Mus musculus, Ehrlich; method in brief: as §4
[22] = Growth inhibition of EAC cells at 7.81 ug/mL after 3 hrs; type: functional; details: Mus musculus, Ehrlich; method in brief: as §4
Eudrilus [23] = test: Anthelmintic activity against Eudrilus sp. assessed as mean death time; type: functional
Method in brief: (§7)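 Earthworms exposed to test suspensions at 2 mg mL−1, prepared by triturating compound with Tween 80 (0.5%) and distilled water, stirring 30 min, then diluting to 0.2% w/v. Mebendazole suspension was made the same way. Death was confirmed by moving worms into 50 °C warm water and looking for movement. Mean death time (min) taken from triplicate sets.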

[24] = Growth inhibition of EAC cells at 31.25 ug/mL after 3 hrs; type: functional; details: Mus musculus, Ehrlich; method in brief: as §4
Pontoscolex corethrurus [25] = test: Anthelmintic activity against Pontoscolex corethrurus ICARBC 408 assessed as mean death time; type: functional; method in brief: as §7
[26] = Growth inhibition of DLA cells at 31.25 ug/mL after 3 hrs; type: functional; details: Mus musculus; method in brief: as §4
Microsporum audouinii [27] = test: Antifungal activity against Microsporum audouinii MUCC 545 after 48 hrs by tube dilution method; type: functional; method in brief: as §2
Candida albicans [28] = test: Antifungal activity against Candida albicans MUCC 29 after 48 hrs by disc diffusion method; type: functional; method in brief: as §5
Escherichia coli [29] = test: Antibacterial activity against Escherichia coli NCIM 2065 after 18 hrs by disc diffusion method; type: functional; method in brief: as §1
Staphylococcus aureus [30] = test: Antibacterial activity against Staphylococcus aureus NCIM 2079 after 18 hrs by tube dilution method; type: functional; details: NCIM 2079, 18 h; method in brief: as §3
[31] = Growth inhibition of DLA cells at 15.63 ug/mL after 3 hrs; type: functional; details: Mus musculus; method in brief: as §4
Candida albicans [32] = test: Antifungal activity against Candida albicans MUCC 29 after 48 hrs by tube dilution method; type: functional; method in brief: as §2

Row | Compound | inhibition zone (IZ) (Bacillus subtilis [1]) [mm] | MIC (Trichophyton benhamiae [2]) [µg/mL] | MIC (Bacillus subtilis [3]) [µg/mL] | inhibition at 3.91 µg/mL [4] [%] | inhibition zone (IZ) (Microsporum audouinii [5]) [mm] | inhibition at 7.81 µg/mL [6] [%] | CC50 [7] [µM] | MIC (Escherichia coli [8]) [µg/mL] | Time (Pontoscolex corethrurus [9]) [min] | inhibition zone (IZ) (Staphylococcus aureus [10]) [mm] | MIC (Pseudomonas aeruginosa [11]) [µg/mL] | inhibition at 3.91 µg/mL [12] [%] | inhibition at 62.5 µg/mL [13] [%] | inhibition zone (IZ) (Trichophyton benhamiae [14]) [mm] | inhibition zone (IZ) (Aspergillus niger) [mm] | TIME [15] [h] | inhibition zone (IZ) (Pseudomonas aeruginosa [16]) [mm] | TIME [17] [h] | Time (Eudrilus [18]) [min] | CC50 [19] [µM] | also measured
1 | Cc1cc2nc(-c3ccc(O)c(C(=O)NCC(=O)N[C@@H](Cc4c[nH]c5ccccc45)C(=O)NCC(=O)N[C@@H](Cc4cnc[nH]4)C(=O)O)c3)[nH]c2cc1C (X1-GWGH-OH) | 14 | 6 (≈ 8.34 µM) | 6 (≈ 8.34 µM) | 44.7 | 11 | 60.5 | 12 | 12.5 (≈ 17.4 µM) | 12.22 | 10 | 6 (≈ 8.34 µM) | 10.7 | 100 | 16 | 16 | 0.155 | 24 | 0.289 | 10.89 | 6.15 | inhibition at 62.5 µg/mL [20]: 100%; inhibition at 15.63 µg/mL [21]: 75%; inhibition at 7.81 µg/mL [22]: 46.4%; Time (Eudrilus [23]): 19.83 min; inhibition at 31.25 µg/mL [24]: 92.8%; Time (Pontoscolex corethrurus [25]): 24.52 min; inhibition at 31.25 µg/mL [26]: 100%; MIC (Microsporum audouinii [27]): 6 µg/mL (≈ 8.34 µM); inhibition zone (IZ) (Candida albicans [28]): 20 mm; inhibition zone (IZ) (Escherichia coli [29]): 18 mm; MIC (Staphylococcus aureus [30]): 12.5 µg/mL (≈ 17.4 µM); inhibition at 15.63 µg/mL [31]: 81.6%; MIC (Candida albicans [32]): 6 µg/mL (≈ 8.34 µM)
2 | COC(=O)[C@H](Cc1cnc[nH]1)NC(=O)CNC(=O)[C@H](Cc1c[nH]c2ccccc12)NC(=O)CNC(=O)c1cc(-c2nc3cc(C)c(C)cc3[nH]2)ccc1O (X1-GWGH-OMe) | 12 | 6 (≈ 8.18 µM) | 6 (≈ 8.18 µM) | 26.3 | 10 | 44.7 | 18.9 | 12.5 (≈ 17 µM) | 14.34 | 9 | 6 (≈ 8.18 µM) | 7.14 | 100 | 15 | 15 | 0.157 | 23 | 0.291 | 11.06 | 15.3 | inhibition at 62.5 µg/mL [20]: 100%; inhibition at 15.63 µg/mL [21]: 53.6%; inhibition at 7.81 µg/mL [22]: 35.7%; Time (Eudrilus [23]): 20.94 min; inhibition at 31.25 µg/mL [24]: 71.4%; Time (Pontoscolex corethrurus [25]): 26.21 min; inhibition at 31.25 µg/mL [26]: 86.8%; MIC (Microsporum audouinii [27]): 6 µg/mL (≈ 8.18 µM); inhibition zone (IZ) (Candida albicans [28]): 17 mm; inhibition zone (IZ) (Escherichia coli [29]): 17 mm; MIC (Staphylococcus aureus [30]): 12.5 µg/mL (≈ 17 µM); inhibition at 15.63 µg/mL [31]: 55.3%; MIC (Candida albicans [32]): 6 µg/mL (≈ 8.18 µM)
